Laboratory results published in ChEMBL document CHEMBL3576845, “Discovery of Novel Multiacting Topoisomerase I/II and Histone Deacetylase Inhibitors” (ACS Med Chem Lett, 2015).
The source made the active and inactive calls. No cut-off for these calls is given here.

Legend:
[1] = target: DNA topoisomerase 2-alpha (Homo sapiens) (UniProt P11388); assay: Inhibition of topoisomerase-2alpha (unknown origin)-mediated pBR322 DNA relaxation at 50 uM after 30 mins by agarose gel electrophoresis
Summary of the method: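 Purified Top2α relaxation of supercoiled pBR322 plasmid with compound at 50 μM; etoposide 50 μM as reference; DNA-only and DNA + enzyme lanes as controls; gel read-out; repeated 3 times.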

[2] = target: T1, DNA topoisomerase 1 (Homo sapiens) (UniProt P11387); assay: Inhibition of topoisomerase1 (unknown origin)-mediated pBR322 DNA relaxation at 50 uM after 15 mins by agarose gel electrophoresis
T1 sequence (whole entry): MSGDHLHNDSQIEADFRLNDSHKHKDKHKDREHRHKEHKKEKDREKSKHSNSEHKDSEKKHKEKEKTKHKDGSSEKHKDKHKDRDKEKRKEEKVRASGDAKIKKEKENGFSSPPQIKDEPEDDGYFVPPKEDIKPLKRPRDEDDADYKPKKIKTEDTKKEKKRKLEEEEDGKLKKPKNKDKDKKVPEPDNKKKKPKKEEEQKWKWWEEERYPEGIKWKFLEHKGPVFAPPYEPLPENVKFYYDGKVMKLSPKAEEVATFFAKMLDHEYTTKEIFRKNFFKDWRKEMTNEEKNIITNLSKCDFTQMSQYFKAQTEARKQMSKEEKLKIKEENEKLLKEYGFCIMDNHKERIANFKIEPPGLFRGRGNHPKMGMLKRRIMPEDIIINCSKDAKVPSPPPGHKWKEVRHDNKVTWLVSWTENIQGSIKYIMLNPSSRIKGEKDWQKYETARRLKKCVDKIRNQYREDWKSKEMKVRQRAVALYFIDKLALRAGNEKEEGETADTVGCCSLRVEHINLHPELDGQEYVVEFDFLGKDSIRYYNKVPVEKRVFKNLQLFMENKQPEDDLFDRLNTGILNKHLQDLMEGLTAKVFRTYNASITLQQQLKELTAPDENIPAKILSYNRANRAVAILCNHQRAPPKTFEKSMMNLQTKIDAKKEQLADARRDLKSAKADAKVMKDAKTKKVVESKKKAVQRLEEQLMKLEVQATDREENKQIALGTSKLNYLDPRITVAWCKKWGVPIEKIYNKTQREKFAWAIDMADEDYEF
Summary of the method: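 Relaxation of supercoiled pBR322 plasmid by purified Top1 with compound at 50 μM; camptothecin 50 μM as reference; DNA-only and DNA + enzyme lanes as controls; gel read-out; repeated 3 times.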

[3] = Cytotoxicity against HLF assessed as growth inhibition after 72 hrs by MTT assay; type: functional; settings: Homo sapiens
HCT-116 [4] = assay: Cytotoxicity against human HCT116 cells assessed as growth inhibition after 72 hrs by MTT assay; type: functional, cell-based; settings: HCT-116, 72 h
MDA-MB-231 = assay: Cytotoxicity against human MDA-MB-231 cells assessed as growth inhibition after 72 hrs by MTT assay; type: functional, cell-based; settings: MDA-MB-231, 72 h
Histone deacetylase 1 = Histone deacetylase 1 (Homo sapiens, UniProt Q13547); assay: Inhibition of recombinant full length human HDAC1 (1 to 482) expressed in baculovirus infected insect Sf9 cells using fluorogenic HDAC substrate 3 after 30 mins by fluorescence assay
HCT-116 [5] = assay: Induction of apoptosis in human HCT116 cells at 5 uM after 24 hrs by annexin V-FITC/propidium iodide staining-based flow cytometric analysis relative to control; type: functional
HCT-116 [6] = assay: Induction of apoptosis in human HCT116 cells at 5 uM after 48 hrs by annexin V-FITC/propidium iodide staining-based flow cytometric analysis relative to control; type: functional
HCT-116 [7] = assay: Induction of apoptosis in human HCT116 cells assessed as late apoptotic cells at 5 uM after 48 hrs by annexin V-FITC/propidium iodide staining-based flow cytometric analysis (reference value: 3.03%); type: functional
HCT-116 [8] = assay: Induction of apoptosis in human HCT116 cells assessed as early apoptotic cells at 5 uM after 24 hrs by annexin V-FITC/propidium iodide staining-based flow cytometric analysis (reference value: 2.27%); type: functional
HCT-116 [9] = assay: Induction of apoptosis in human HCT116 cells assessed as necrotic cells at 5 uM after 24 hrs by annexin V-FITC/propidium iodide staining-based flow cytometric analysis (reference value: 8%); type: functional
HCT-116 [10] = assay: Induction of apoptosis in human HCT116 cells assessed as necrotic cells at 5 uM after 48 hrs by annexin V-FITC/propidium iodide staining-based flow cytometric analysis (reference value: 5.25%); type: functional
HCT-116 [11] = assay: Induction of apoptosis in human HCT116 cells assessed as early apoptotic cells at 5 uM after 48 hrs by annexin V-FITC/propidium iodide staining-based flow cytometric analysis (reference value: 2.76%); type: functional
HCT-116 [12] = assay: Induction of apoptosis in human HCT116 cells assessed as late apoptotic cells at 5 uM after 24 hrs by annexin V-FITC/propidium iodide staining-based flow cytometric analysis (reference value: 1.05%); type: functional
[13] = target: T2, Protein deacetylase HDAC6 (Homo sapiens, UniProt Q9UBN7); assay: Inhibition of recombinant N-terminal GST-tagged full length human HDAC6 expressed in baculovirus infected insect Sf9 cells using fluorogenic HDAC substrate 3 after 30 mins by fluorescence assay
T2 sequence (Q9UBN7 whole entry): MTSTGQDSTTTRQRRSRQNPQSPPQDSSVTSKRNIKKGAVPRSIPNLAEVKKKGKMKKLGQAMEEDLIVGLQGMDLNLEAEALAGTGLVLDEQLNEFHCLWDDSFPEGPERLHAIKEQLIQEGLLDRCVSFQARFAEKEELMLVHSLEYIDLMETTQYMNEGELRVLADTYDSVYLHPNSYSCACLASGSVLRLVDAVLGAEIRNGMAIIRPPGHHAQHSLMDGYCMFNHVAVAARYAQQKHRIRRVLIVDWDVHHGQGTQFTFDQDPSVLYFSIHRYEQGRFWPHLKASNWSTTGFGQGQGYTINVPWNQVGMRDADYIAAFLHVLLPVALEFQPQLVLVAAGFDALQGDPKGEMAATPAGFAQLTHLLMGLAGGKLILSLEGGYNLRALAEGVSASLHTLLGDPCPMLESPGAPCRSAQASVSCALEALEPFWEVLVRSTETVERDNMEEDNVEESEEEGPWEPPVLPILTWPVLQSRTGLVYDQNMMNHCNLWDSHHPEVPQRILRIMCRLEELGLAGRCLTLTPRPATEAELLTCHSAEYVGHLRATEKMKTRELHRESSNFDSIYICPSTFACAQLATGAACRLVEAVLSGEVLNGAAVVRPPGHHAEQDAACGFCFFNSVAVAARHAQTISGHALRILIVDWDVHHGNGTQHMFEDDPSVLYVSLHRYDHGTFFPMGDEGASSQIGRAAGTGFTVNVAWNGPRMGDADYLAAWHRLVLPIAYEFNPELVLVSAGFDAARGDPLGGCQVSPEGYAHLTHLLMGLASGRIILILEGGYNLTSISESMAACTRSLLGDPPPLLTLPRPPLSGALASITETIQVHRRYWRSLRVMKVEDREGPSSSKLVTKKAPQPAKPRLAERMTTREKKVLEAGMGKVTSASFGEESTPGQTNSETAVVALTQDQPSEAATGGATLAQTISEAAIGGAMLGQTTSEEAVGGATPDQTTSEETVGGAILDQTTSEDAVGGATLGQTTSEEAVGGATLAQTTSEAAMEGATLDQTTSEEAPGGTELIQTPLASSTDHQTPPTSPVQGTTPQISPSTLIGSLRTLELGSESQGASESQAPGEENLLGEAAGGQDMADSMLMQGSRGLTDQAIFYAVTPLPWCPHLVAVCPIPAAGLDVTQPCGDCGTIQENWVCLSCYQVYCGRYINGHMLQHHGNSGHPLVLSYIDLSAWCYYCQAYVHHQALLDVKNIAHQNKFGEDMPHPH

Histone deacetylase 2 = Histone deacetylase 2 (Homo sapiens, UniProt Q92769); assay: Inhibition of recombinant C-terminal His-tagged full length human HDAC2 expressed in baculovirus infected insect Sf9 cells using fluorogenic HDAC substrate 3 after 30 mins by fluorescence assay; type: cell-based
[14] = target: Histone deacetylase (Homo sapiens) (UniProt Q13547+O15379+Q9UBN7+Q92769+Q9UQL6+Q8WUI4+Q9BY41+Q96DB2+P56524+Q9UKV0+Q969S8); assay: Inhibition of HDAC in human HCT116 cells assessed as induction of histone H3 hyperacetylation at 2.5 to 5 uM after 24 to 48 hrs by Western blot analysis; type: cell-based; settings: HCT-116
Summary of the method: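 HCT116 cells treated 24 h with compound at 2.5 or 5 μM alongside an untreated control; lysates probed by Western blot for acetylated histone H3.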

Histone deacetylase 8 = target: T3, Histone deacetylase 8 (Homo sapiens, UniProt Q9BY41); assay: Inhibition of recombinant C-terminal His-tagged full length human HDAC8 expressed in baculovirus infected insect Sf9 cells using fluorogenic HDAC class 2a substrate after 30 mins by fluorescence assay
T3 sequence (Q9BY41 whole entry): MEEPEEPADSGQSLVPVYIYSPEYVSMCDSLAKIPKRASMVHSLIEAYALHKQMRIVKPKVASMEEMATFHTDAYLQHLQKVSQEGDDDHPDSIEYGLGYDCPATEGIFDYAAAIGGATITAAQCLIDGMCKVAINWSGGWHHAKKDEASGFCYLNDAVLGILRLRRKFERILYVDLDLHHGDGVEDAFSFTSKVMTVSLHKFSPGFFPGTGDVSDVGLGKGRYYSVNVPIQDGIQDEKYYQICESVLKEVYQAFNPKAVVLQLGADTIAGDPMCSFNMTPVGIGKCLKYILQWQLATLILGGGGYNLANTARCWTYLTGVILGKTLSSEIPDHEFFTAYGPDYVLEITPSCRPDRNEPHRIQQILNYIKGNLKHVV

[15] = target: Histone deacetylase 3/Nuclear receptor corepressor 2 (HDAC3/NCoR2) (Homo sapiens, UniProt O15379); assay: Inhibition of recombinant C-terminal His-tagged full length human HDAC3/NcoR2 complex expressed in baculovirus infected insect Sf9 cells using fluorogenic HDAC substrate 3 after 30 mins by fluorescence assay
Chain of Histone deacetylase 3/Nuclear receptor corepressor 2 (HDAC3/NCoR2) (O15379 whole entry): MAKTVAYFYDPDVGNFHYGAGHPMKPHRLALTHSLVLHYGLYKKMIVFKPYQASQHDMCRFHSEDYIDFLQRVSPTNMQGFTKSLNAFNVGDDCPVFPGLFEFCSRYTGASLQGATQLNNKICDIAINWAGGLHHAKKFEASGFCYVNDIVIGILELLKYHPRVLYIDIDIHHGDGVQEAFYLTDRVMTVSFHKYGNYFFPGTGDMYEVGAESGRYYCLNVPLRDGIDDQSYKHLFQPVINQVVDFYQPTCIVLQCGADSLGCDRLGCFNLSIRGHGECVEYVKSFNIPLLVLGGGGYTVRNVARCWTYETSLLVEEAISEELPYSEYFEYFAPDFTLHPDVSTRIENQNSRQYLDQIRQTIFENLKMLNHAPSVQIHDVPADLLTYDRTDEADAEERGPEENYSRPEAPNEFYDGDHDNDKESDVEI
Chain of Histone deacetylase 3/Nuclear receptor corepressor 2 (HDAC3/NCoR2) (Q9Y618 whole entry, further chain): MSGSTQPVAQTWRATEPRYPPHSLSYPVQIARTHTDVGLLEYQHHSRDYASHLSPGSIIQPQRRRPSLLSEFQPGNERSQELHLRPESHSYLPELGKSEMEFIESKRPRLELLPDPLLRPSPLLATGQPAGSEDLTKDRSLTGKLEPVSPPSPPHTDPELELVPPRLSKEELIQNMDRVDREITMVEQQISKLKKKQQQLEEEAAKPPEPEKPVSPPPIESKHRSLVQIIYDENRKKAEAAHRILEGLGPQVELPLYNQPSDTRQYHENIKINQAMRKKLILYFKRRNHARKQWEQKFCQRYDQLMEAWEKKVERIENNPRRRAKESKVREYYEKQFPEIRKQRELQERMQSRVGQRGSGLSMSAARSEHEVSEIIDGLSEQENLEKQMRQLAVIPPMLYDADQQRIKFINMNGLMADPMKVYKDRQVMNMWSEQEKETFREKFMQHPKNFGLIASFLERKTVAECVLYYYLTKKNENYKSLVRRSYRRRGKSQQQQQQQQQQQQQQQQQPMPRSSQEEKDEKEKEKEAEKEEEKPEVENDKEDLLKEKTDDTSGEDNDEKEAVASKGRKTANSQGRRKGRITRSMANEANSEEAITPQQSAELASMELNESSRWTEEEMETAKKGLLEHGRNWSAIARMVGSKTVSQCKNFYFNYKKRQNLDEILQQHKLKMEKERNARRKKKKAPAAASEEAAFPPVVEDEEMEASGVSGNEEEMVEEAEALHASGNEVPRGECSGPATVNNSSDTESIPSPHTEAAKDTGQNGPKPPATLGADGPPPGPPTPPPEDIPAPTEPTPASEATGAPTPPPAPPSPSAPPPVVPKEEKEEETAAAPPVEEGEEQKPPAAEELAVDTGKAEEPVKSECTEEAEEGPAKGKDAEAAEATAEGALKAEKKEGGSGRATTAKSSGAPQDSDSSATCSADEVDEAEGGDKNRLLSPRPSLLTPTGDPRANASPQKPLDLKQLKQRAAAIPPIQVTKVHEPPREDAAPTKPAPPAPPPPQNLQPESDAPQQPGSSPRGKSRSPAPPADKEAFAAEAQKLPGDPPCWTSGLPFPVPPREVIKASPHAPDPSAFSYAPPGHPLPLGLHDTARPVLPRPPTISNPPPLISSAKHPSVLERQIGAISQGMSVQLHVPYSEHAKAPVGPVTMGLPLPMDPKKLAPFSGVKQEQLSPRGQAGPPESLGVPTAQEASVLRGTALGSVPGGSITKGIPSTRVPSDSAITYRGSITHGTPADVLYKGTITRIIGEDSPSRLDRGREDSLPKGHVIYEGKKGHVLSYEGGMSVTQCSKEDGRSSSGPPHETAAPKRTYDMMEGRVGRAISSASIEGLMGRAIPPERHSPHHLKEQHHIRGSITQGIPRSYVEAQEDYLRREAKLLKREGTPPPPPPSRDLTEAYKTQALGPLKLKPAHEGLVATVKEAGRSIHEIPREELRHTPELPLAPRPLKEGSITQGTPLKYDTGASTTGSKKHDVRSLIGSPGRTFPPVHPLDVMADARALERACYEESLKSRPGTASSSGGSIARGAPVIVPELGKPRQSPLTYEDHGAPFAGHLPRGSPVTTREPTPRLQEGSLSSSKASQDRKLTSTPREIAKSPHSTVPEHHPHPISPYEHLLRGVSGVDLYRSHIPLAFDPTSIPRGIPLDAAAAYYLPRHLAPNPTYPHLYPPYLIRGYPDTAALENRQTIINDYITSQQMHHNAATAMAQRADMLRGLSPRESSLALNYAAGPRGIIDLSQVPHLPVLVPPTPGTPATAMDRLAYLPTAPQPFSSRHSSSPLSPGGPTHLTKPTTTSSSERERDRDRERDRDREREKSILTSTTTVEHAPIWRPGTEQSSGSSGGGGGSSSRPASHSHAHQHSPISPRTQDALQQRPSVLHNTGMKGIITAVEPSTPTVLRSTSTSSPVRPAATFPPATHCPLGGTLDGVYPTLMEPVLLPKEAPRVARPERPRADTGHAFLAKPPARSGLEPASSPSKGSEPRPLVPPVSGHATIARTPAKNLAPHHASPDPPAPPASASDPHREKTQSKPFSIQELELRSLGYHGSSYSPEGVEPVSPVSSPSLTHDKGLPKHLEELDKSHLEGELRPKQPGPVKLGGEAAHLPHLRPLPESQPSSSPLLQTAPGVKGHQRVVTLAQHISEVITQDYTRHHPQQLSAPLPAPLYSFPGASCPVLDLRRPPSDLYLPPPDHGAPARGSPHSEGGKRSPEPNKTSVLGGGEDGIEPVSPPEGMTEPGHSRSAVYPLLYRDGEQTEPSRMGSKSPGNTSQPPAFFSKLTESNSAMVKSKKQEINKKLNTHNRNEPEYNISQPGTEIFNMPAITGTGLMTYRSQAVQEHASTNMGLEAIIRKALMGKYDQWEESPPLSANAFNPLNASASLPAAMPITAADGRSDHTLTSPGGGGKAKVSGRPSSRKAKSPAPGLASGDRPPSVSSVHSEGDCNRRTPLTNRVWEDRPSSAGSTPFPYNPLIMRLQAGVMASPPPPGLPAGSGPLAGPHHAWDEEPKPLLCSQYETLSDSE

Chain of DNA topoisomerase 2-alpha (Homo sapiens) (P11388 whole entry): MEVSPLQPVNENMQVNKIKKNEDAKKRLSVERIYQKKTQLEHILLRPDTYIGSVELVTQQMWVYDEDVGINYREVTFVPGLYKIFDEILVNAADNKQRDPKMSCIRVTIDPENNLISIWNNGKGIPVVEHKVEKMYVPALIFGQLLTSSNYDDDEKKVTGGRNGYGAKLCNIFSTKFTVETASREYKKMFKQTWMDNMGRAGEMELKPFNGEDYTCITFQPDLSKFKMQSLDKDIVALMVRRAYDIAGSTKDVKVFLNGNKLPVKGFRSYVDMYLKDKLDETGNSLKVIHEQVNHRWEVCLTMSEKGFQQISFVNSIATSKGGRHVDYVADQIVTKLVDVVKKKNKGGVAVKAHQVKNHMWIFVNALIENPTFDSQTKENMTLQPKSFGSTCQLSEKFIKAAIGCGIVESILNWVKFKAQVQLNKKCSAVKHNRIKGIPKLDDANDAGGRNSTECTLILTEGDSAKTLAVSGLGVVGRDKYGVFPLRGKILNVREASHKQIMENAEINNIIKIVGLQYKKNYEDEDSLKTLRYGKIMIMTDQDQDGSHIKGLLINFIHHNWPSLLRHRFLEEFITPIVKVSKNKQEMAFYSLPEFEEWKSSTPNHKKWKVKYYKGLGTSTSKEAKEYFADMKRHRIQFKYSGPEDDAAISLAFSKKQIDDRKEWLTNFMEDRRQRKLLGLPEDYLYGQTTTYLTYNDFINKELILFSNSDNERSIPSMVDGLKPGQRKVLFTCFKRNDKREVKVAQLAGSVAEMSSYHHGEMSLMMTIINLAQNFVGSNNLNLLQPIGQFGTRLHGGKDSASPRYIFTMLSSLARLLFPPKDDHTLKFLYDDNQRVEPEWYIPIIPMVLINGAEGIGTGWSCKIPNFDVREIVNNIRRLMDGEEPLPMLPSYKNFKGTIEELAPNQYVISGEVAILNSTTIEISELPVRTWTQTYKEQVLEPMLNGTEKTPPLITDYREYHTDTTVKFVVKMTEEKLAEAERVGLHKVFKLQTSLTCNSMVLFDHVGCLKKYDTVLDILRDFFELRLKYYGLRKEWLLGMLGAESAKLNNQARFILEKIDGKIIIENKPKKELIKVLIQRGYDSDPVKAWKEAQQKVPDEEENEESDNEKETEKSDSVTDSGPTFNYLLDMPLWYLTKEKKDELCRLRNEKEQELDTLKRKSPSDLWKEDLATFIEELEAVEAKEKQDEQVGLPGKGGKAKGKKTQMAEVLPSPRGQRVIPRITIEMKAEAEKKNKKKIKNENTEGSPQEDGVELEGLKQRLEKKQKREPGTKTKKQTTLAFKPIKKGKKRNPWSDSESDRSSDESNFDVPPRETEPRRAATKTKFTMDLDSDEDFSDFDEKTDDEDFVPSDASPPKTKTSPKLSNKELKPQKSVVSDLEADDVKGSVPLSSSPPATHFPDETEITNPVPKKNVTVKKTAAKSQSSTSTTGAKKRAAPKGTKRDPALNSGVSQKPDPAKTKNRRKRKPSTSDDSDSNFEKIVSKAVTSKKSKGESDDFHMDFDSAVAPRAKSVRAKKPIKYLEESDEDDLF
Chain of Histone deacetylase 1 (Q13547 whole entry): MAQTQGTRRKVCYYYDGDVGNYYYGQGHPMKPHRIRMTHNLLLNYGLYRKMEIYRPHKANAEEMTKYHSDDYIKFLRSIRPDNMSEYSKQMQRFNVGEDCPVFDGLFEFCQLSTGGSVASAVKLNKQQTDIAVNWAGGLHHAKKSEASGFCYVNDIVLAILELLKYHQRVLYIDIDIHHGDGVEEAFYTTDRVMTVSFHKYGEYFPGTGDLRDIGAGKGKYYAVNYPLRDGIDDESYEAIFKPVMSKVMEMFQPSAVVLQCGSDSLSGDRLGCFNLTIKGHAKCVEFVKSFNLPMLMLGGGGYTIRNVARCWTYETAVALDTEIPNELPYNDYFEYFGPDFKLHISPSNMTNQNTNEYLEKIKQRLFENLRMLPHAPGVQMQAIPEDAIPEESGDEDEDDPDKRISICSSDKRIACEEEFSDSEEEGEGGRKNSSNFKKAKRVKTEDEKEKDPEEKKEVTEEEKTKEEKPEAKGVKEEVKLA

inhibition [1] | inhibition [2] | IC50 (Histone deacetylase 1) [µM] | SMILES | IC50 [3] [µM] | IC50 (HCT-116 [4]) [µM] | IC50 (MDA-MB-231) [µM] | further results
Active | Active | 0.03 | CN1c2ccc(NCc3ccc(NC(=O)CCCCCCC(=O)NO)cc3)cc2C(=O)N2CCc3c([nH]c4ccc(O)cc34)C21 (centres undefined) | 13 | 2.1 | 14 | –
Active | Active | 0.093 | CN1c2ccc(NCc3ccc(-c4nnc(CCCCC(=O)NO)o4)cc3)cc2C(=O)N2CCc3c([nH]c4ccc(O)cc34)C21 (centres undefined) | 26 | 4.9 | 30 | –
Active | Active | > 10 | CN1c2ccc(NCc3ccc(-c4nnc(CCCC(=O)NO)o4)cc3)cc2C(=O)N2CCc3c([nH]c4ccc(O)cc34)C21 (centres undefined) | > 168 | 11 | > 168 | –
Active | Active | 0.089 | CN1c2ccc(NCc3ccc(-c4nnc(CCCCCCC(=O)NO)o4)cc3)cc2C(=O)N2CCc3c([nH]c4ccc(O)cc34)C21 (centres undefined) | 6.1 | 9.7 | 5.7 | –
Active | Active | – | CN1c2ccc(N)cc2C(=O)N2CCc3c([nH]c4ccc(O)cc34)C21 (centres undefined) | 0.47 | 0.43 | 0.49 | Activity (HCT-116 [5]): 11.09%; Activity (HCT-116 [6]): 16.39%
Active | Active | 0.321 | CN1c2ccc(NCc3ccc(-c4noc(CCCC(=O)NO)n4)cc3)cc2C(=O)N2CCc3c([nH]c4ccc(O)cc34)C21 (centres undefined) | 6.7 | 3.5 | 16 | –
Active | inactive | 0.275 | COc1ccc2[nH]c3c(c2c1)CCN1C(=O)c2cc(NC(=O)CCCCC(=O)NO)ccc2N(C)C31 (centres undefined) | 62 | 22 | 36 | –
Active | – | – | COc1cc([C@@H]2c3cc4c(cc3[C@@H](O[C@@H]3O[C@@H]5CO[C@@H](C)O[C@H]5[C@H](O)[C@H]3O)[C@H]3COC(=O)[C@H]23)OCO4)cc(OC)c1O | – | – | – | –
Active | inactive | > 10 | COc1ccc2[nH]c3c(c2c1)CCN1C(=O)c2cc(NC(=O)CCCCCC(=O)NO)ccc2N(C)C31 (centres undefined) | 68 | 35 | 58 | –
Active | Active | 0.19 | CN1c2ccc(NCc3ccc(-c4noc(CCCCC(=O)NO)n4)cc3)cc2C(=O)N2CCc3c([nH]c4ccc(O)cc34)C21 (centres undefined) | 8.2 | 3.7 | 5.9 | –
– | – | – | O=C(CCCCCCC(=O)Nc1ccccc1)NO [VORINOSTAT] | – | – | – | Activity (HCT-116 [7]): 35.44%; Activity (HCT-116 [8]): 19.2%; Activity (HCT-116 [9]): 1.76%; Activity (HCT-116 [10]): 15.64%; Activity (HCT-116 [11]): 11.37%; Activity (HCT-116 [12]): 6.34%
Active | Active | 0.024 | CN1c2ccc(NCc3ccc(-c4noc(CCCCCCC(=O)NO)n4)cc3)cc2C(=O)N2CCc3c([nH]c4ccc(O)cc34)C21 (centres undefined) | 1.3 | 0.41 | 2.3 | Activity (HCT-116 [7]): 42.14%; IC50 [13]: 0.013 µM; Activity (HCT-116 [8]): 22.59%; IC50 (Histone deacetylase 2): 0.275 µM; inhibition [14]: Active; IC50 (Histone deacetylase 8): 2.5 µM; Activity (HCT-116 [9]): 2.68%; IC50 [15]: 0.071 µM; Activity (HCT-116 [10]): 7.96%; Activity (HCT-116 [11]): 29.76%; Activity (HCT-116 [12]): 16.73%
